Assay results published in ChEMBL document CHEMBL3098128, “Design and synthesis of tamoxifen derivatives as a selective estrogen receptor down-regulator” (Bioorg Med Chem Lett, 2014).
The source made the active and inactive calls. The calls are words filed in the database; no cut-off is given here.

Legend:
MCF7 [1] = assay: Downregulation of ERalpha protein levels in human MCF7 cells at 10 uM after 6 hrs by Western blot method; format: functional, cell-based
Procedure, shortened: (§1)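 MCF-7 breast cancer cells were incubated with compound or DMSO vehicle for 6 h. Compound was given at 10 µM in single-dose comparisons, or at 1 to 30 µM in the dose series. Whole-cell protein was extracted and ERα protein level was assessed by Western blotting.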

MCF7 [2] = assay: Upregulation of ERalpha protein levels in human MCF7 cells at 10 uM after 6 hrs by Western blot method; format: functional, cell-based
Procedure, shortened: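 MCF-7 human breast cancer cells exposed to 10 µM compound or DMSO vehicle for 6 h. Whole-cell protein extracted, and ERα protein level assessed by Western blotting against the DMSO-treated control.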

MCF7 [3] = assay: Downregulation of ERalpha protein levels in human MCF7 cells at 1 to 30 uM after 6 hrs by Western blot method; format: functional, cell-based; procedure, shortened: as §1
MCF7 [4] = assay: Downregulation of ERalpha protein levels in human MCF7 cells at 10 uM after 6 hrs by Western blot method in presence of proteasome inhibitor MG132; format: functional, cell-based
MCF7 [5] = assay: Downregulation of ERalpha protein levels in human MCF7 cells after 6 hrs by Western blot method; format: functional, cell-based; procedure, shortened: as §1
[6] = target: T1, Estrogen receptor (Homo sapiens) (UniProt P03372); assay: Antagonist activity at ERalpha in human MCF7 cells assessed as inhibition of E2-induced pS2 mRNA expression after 9 hrs by RT-PCR analysis; format: cell-based
T1 sequence (whole entry): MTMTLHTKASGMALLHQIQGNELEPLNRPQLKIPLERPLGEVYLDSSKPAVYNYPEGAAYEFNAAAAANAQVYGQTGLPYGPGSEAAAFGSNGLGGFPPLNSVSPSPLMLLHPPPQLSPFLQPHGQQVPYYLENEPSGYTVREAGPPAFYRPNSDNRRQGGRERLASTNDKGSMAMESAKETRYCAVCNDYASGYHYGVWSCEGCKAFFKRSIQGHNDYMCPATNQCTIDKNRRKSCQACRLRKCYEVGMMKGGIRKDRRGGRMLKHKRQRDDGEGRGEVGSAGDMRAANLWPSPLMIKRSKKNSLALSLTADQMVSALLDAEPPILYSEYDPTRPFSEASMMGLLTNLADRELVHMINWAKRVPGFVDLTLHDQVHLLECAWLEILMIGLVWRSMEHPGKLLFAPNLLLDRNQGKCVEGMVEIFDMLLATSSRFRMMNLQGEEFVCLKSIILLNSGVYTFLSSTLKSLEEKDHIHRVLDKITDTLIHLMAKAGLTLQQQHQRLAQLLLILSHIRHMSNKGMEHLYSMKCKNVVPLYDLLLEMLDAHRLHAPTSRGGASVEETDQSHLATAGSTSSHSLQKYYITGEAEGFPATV
Procedure, shortened: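 MCF-7 cells treated with compound across 0.1 to 10 µM, with or without 10 nM E2, for 9 h. Total RNA was extracted and reverse-transcribed. pS2 mRNA was quantified by real-time PCR.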

MCF7 [7] = assay: Downregulation of ERalpha protein levels in human MCF7 cells at 30 uM after 6 hrs by Western blot method; format: functional, cell-based; procedure, shortened: as §1

Compound: CCCCCCCCCCCCCCCCCCNCCOc1ccc(/C(=C(/CC)c2ccccc2)c2ccc(O)cc2)cc1
- Activity (MCF7 [1]): inactive

Compound: CCC(=C(c1ccc(O)cc1)c1ccc(OCCN(C)C)cc1)c1ccccc1
- Activity (MCF7 [2]): Active

Compound: CCCCCCCCCCCCN(CCCCCCCCCCCC)CCOc1ccc(/C(=C(/CC)c2ccccc2)c2ccc(O)cc2)cc1
- Activity (MCF7 [1]): inactive

Compound: CCCCCCNCCOc1ccc(/C(=C(/CC)c2ccccc2)c2ccc(O)cc2)cc1
- Activity (MCF7 [3]): inactive
- Activity (MCF7 [1]): inactive

Compound: CC/C(=C(\c1ccc(O)cc1)c1ccc(OCCNC)cc1)c1ccccc1
- Activity (MCF7 [2]): Active

Compound: CCCCCCCCCCCCN(C)CCOc1ccc(/C(=C(/CC)c2ccccc2)c2ccc(O)cc2)cc1
- Activity (MCF7 [1]): inactive

Compound: CCCCCCCCCCCCNCCOc1ccc(/C(=C(/CC)c2ccccc2)c2ccc(O)cc2)cc1
- Activity (MCF7 [4]): inactive
- Activity (MCF7 [5]): Dose-dependent effect
- inhibition [6]: Dose-dependent effect
- Activity (MCF7 [7]): Active
- Activity (MCF7 [1]): Active
